Reference: ChEMBL document CHEMBL1128385, “Three-dimensional quantitative structure-activity relationships of somatostatin analogues. 1. Comparative molecular field analysis of growth hormone release-inhibiting potencies” (J Med Chem, 1995)

Species: Rattus norvegicus
Assay: In vitro GH release inhibiting potency on anterior pitutaries from adult male rats, relative to somatostatin
Format: functional
Method in brief: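 Rat anterior pituitary cells (adult males, 200-250 g), trypsin/DNase dispersed, plated 2 × 10^5 cells/well, cultured 96 h at 37 °C in serum-supplemented DMEM. After washing, cells were pulsed 3 h at 37 °C with 1 nM GRF(1-29)NH2 ± graded analogue doses in medium 199/1% BSA, quadruplicate wells. Medium GH was measured by double-antibody RIA. Potency relative to somatostatin (=1.0) came from four-point assay (mean of ≥3 experiments) or IC50 comparison.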

SMILES: C[C@@H](O)[C@@H]1NC(=O)[C@H](CCCCN)NC(=O)[C@@H](Cc2c[nH]c3ccccc23)NC(=O)[C@H](Cc2ccc(F)cc2)NC(=O)[C@H](Cc2ccccc2)NC(=O)CCCCCCNC(=O)[C@H](Cc2ccccc2)NC1=O (stereo in doubt)
- GHI: 20

SMILES: C[C@@H](O)[C@@H]1NC(=O)[C@H](CCCCN)NC(=O)[C@@H](Cc2c[nH]c3ccccc23)NC(=O)[C@H](Cc2cscn2)NC(=O)[C@H](Cc2ccccc2)NC(=O)CCCCCCNC(=O)[C@H](Cc2ccccc2)NC1=O (stereo in doubt)
- GHI: 5

SMILES: C[C@@H](O)[C@@H]1NC(=O)[C@H](CCCCN)NC(=O)[C@H](Cc2c[nH]c3cc(F)ccc23)NC(=O)[C@H](Cc2ccccc2)NC(=O)[C@H](Cc2ccccc2)NC(=O)CCCCCCNC(=O)[C@H](Cc2ccccc2)NC1=O (stereo in doubt)
- GHI: 2.4

SMILES: C[C@@H](O)[C@@H]1NC(=O)[C@H](CCCCN)NC(=O)[C@H](Cc2c[nH]c3ccc(Br)cc23)NC(=O)[C@H](Cc2ccccc2)NC(=O)[C@H](Cc2ccccc2)NC(=O)CCCCCCNC(=O)[C@H](Cc2ccccc2)NC1=O (stereo in doubt)
- GHI: 50

SMILES: C[C@@H](O)[C@@H]1NC(=O)[C@H](CCCN)NC(=O)[C@@H](Cc2c[nH]c3ccccc23)NC(=O)[C@H](Cc2ccccc2)NC(=O)[C@H](Cc2ccccc2)NC(=O)CCCCCCNC(=O)[C@H](Cc2ccccc2)NC1=O (stereo in doubt)
- GHI: 20

SMILES: C[C@@H]1NC(=O)[C@H](Cc2ccccc2)NC(=O)CCCCCCNC(=O)[C@H](Cc2ccccc2)NC(=O)[C@H]([C@@H](C)O)NC(=O)[C@H](CCCCN)NC(=O)[C@@H](Cc2c[nH]c3ccccc23)NC1=O (stereo in doubt)
- GHI: 6.25

SMILES: Cc1ccc2[nH]cc(C[C@@H]3NC(=O)[C@H](Cc4ccccc4)NC(=O)[C@H](Cc4ccccc4)NC(=O)CCCCCCNC(=O)[C@H](Cc4ccccc4)NC(=O)[C@H]([C@@H](C)O)NC(=O)[C@H](CCCCN)NC3=O)c2c1 (stereo in doubt)
- GHI: 14
